Screens: PubChem BioAssay, several laboratories
An excerpt weighted towards active compounds, which were near 5.5% of everything screened.
HSV replic up – HSV replication enhancement. maximum fold increase. AID 1956. HSV replication augmentation in cells, fold increase. 220,000 tested, 0.005% active; in the data active = maximum fold increase above about 1.5; inconclusive = no clear call, values can overlap the other calls; tested in PC3 cells
STAT1 act – increases IFN-gamma driven STAT1 reporter signal. NIH 3T3 STAT1-luciferase reporter, luminescence; 100% = IFN-gamma alone, no compound. activation (% of control), % at 5.5 µM. 200,000 tested, 2.6% active. AID 932;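 active = activation above the screen-wide mean activation plus 3 SD, cut at about 130% in these data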;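 note: raw ratio to IFN-gamma control signal so 100% means no change and 0% no light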
STAT1 blocker – STAT1 signaling inhibition. NIH 3T3 STAT1-luciferase reporter, IFN-gamma, luminescence. inhibition, % at 5.5 µM. 200,000 tested, 0.35% active. AID 920;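 active = inhibition above a set limit, the mean inhibition across all tested compounds plus 3 SD, cut at about 34% in these data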;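 note: 0% = IFN-gamma with DMSO and 100% = IFN-gamma with 300 µM nifuroxazide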
STAT3 act – increases IL-6 driven STAT3 reporter signal; U3A cells, IL-6 STAT3-luciferase reporter, luminescence; 100% = signal with IL-6 EC80 alone; activation (% of control), % at 5.6 µM; 190,000 tested, 0.91% active;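 active = activation above the screen-wide mean of compound activation plus 3 SD, cut at about 130% in these data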;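 note: 0% = background luminescence of wells with medium and substrate only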
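System – human U3A cells carrying STAT3-luciferase construct · Probe or stimulus – Interleukin-6, 33 ng/mL · Schedule – compound 1 h, then IL-6 6 h at 37 °C · Signal – luminescence from STAT3-driven luciferase reporter · Evaluation – percent of IL-6-only median luminescence · Benchmarks – IL-6-only high control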
STAT3 blocker – reduces IL-6 driven STAT3 reporter signal; 190,000 tested, 0.89% active; inhibition, % at 5.5 µM; U3A cells, IL-6 STAT3-luciferase reporter, luminescence; host cell line lacks STAT1;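 active = inhibition above the mean inhibition across all screened compounds plus 3 SD, cut at about 44% in these data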;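 note: 0% = DMSO only wells and 100% = 100 µM nifuroxazide control wells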
Cl transport mod – KCC2 (human) Cl- transport modulation; KCC2 cells, thallium flux FluoZin-2 fluorescence; B-score of Tl+ flux slope (higher = more flux/activation; lower = inhibition) at 10 µM; 190,000 tested, 2.2% active; AID 1456;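 active = thallium flux slope and its plate-corrected score both differing from the plate sample mean at a set confidence after two filtering rounds, in either direction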;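 note: slope of fluorescence scaled to starting intensity during 10 to 20 s after thallium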
Target sequence (Q9H2X9 whole entry, looked up): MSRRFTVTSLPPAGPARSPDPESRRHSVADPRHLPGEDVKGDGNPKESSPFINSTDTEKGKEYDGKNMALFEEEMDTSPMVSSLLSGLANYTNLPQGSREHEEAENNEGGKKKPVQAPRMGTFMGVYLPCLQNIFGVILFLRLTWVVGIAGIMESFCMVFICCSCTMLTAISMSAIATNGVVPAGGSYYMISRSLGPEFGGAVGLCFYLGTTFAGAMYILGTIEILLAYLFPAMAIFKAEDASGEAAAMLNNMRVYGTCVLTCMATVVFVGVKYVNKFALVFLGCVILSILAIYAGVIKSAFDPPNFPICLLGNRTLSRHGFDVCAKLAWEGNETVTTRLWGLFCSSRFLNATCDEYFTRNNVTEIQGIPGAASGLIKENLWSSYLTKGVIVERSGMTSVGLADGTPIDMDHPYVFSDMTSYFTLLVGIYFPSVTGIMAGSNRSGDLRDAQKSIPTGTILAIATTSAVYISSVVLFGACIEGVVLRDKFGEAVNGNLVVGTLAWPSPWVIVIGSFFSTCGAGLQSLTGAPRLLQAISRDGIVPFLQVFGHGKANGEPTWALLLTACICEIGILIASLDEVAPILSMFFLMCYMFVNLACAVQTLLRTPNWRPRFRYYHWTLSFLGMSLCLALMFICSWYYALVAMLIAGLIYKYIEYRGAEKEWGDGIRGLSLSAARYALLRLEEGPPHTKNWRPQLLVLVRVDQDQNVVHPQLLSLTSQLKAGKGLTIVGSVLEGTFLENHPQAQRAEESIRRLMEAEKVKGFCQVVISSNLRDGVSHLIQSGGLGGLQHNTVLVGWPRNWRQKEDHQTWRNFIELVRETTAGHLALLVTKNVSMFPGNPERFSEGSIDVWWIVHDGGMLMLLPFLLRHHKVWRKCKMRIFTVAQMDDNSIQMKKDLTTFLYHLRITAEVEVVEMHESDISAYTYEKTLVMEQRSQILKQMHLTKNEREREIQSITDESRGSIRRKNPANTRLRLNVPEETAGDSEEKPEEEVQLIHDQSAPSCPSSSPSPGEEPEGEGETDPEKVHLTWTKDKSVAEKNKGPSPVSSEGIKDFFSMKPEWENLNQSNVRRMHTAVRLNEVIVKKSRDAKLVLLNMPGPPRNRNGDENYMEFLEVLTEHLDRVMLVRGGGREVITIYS
* hit, by the source's call.

How did Cc1cc2nc(-c3ccc(SCc4ccccc4C#N)nc3)[nH]c2cc1C do in these assays?
HSV replic up: inactive; STAT1 act: 117; STAT1 blocker: -19; STAT3 act: 90; STAT3 blocker: 21

How did CC(C)(C)C(=O)NC(=S)NNC(=O)c1sc2ccccc2c1Cl do in these assays?
HSV replic up: inactive; STAT1 act: 91; STAT1 blocker: 10; STAT3 act: 80; STAT3 blocker: 26; Cl transport mod: 48*

How did O=C(CCSc1ccccn1)Nc1ccc(Br)cc1 do in these assays?
HSV replic up: inactive; STAT1 act: 140*; STAT1 blocker: -45; STAT3 act: 103; STAT3 blocker: -1; Cl transport mod: -0.016

How did COc1ccc(C2CC(c3cccs3)=NN2S(C)(=O)=O)cc1 (stereo unspecified) do in these assays?
HSV replic up: inactive

How did COc1cccc2sc(NN)nc12 do in these assays?
HSV replic up: inactive; STAT1 act: 113; STAT1 blocker: -17; STAT3 act: 112; STAT3 blocker: -7; Cl transport mod: 0.79

What do the screens show for `FC(F)(F)c1cnc(NNC(=S)Nc2ccc(Cl)cc2)c(Cl)c1`?
HSV replic up: inactive; STAT1 act: 95; STAT1 blocker: 6; STAT3 act: 88; STAT3 blocker: 17; Cl transport mod: 30*

How did O=c1c2c3c(sc2ncn1/N=C/c1cccnc1)CCCC3 do in these assays?
HSV replic up: inactive; STAT1 act: 139*; STAT1 blocker: -43; STAT3 act: 108; STAT3 blocker: -7; Cl transport mod: -0.24

What do the screens show for `Cc1cc(C(=O)NC(=S)Nc2ccccc2N2CCCC2)ccc1[N+](=O)[O-]`?
HSV replic up: inactive; STAT1 act: 104; STAT1 blocker: -4; STAT3 act: 107; STAT3 blocker: -14; Cl transport mod: 2.3

How did CC1CCC/C(=N/Nc2nc3ccccc3s2)C1 (stereo unspecified) do in these assays?
HSV replic up: inactive; STAT1 act: 138*; STAT1 blocker: -43; STAT3 act: 100; STAT3 blocker: 6; Cl transport mod: 1.4

Results for O=C(CSC1=NCCN1)Nc1cccc([N+](=O)[O-])c1 ?
HSV replic up: inactive; STAT1 act: 133*; STAT1 blocker: -37; STAT3 act: 99; STAT3 blocker: 3; Cl transport mod: 0.65

How did C=CCN(CC=C)CCOc1ccc2ccccc2c1 do in these assays?
HSV replic up: inactive; STAT1 act: 105; STAT1 blocker: -7; STAT3 act: 100; STAT3 blocker: 5; Cl transport mod: 0.046

Results for Cc1cccc(Nc2nc(N)nc(-c3oc4ccccc4c3C)n2)c1 ?
HSV replic up: inactive; Cl transport mod: 0.28

What do the screens show for `COc1ccc(C(=O)N/N=C/c2ccc3cccc(OCc4ccccc4)c3n2)cc1`?
HSV replic up: inactive; STAT1 act: 122; STAT1 blocker: -24; STAT3 act: 107; STAT3 blocker: 0; Cl transport mod: 4.1*

How did CCCC(=O)Nc1ccc2oc(-c3ccc(OC)c(Br)c3)nc2c1 do in these assays?
HSV replic up: inactive; STAT1 act: 108; STAT1 blocker: -11; STAT3 act: 99; STAT3 blocker: 6; Cl transport mod: 1.1

What do the screens show for `O=C(Nc1ccccc1NC(=O)c1csnn1)c1csnn1`?
HSV replic up: inactive; STAT1 act: 98; STAT1 blocker: 1; STAT3 act: 101; STAT3 blocker: 4; Cl transport mod: -1.1

Results for O=C(CNC(=S)NC(=O)c1ccco1)c1ccccc1 ?
HSV replic up: inactive; STAT1 act: 106; STAT1 blocker: -7; STAT3 act: 95; STAT3 blocker: 7; Cl transport mod: 5.5*

How did O=C(NCCc1cccc(Cl)c1)c1cccs1 do in these assays?
HSV replic up: inactive; STAT1 act: 127; STAT1 blocker: -32; STAT3 act: 105; STAT3 blocker: 1; Cl transport mod: -0.95

What do the screens show for `C[N+]1(C)CCCC(OC(=O)C(O)(c2ccccc2)c2ccccc2)C1` (stereo unspecified)?
HSV replic up: inactive

Results for C/C(=N\NC(=S)NCCc1ccccc1)c1ccc(C)cc1 ?
HSV replic up: inactive; STAT1 act: 102; STAT1 blocker: -2; STAT3 act: 91; STAT3 blocker: 14; Cl transport mod: 2.9*

How did Cc1ccc2c(CC(=O)NC3CCCc4ccccc43)coc2c1 (stereo unspecified) do in these assays?
HSV replic up: inactive; STAT1 act: 100; STAT1 blocker: 0; STAT3 act: 108; STAT3 blocker: -6; Cl transport mod: 0.33

Results for O=C(Nc1ccc(N2CCCCC2)cc1)c1ccc2ccccc2n1 ?
HSV replic up: inactive; STAT1 act: 144*; STAT1 blocker: -48; STAT3 act: 124; STAT3 blocker: -27; Cl transport mod: 0.79

What do the screens show for `O=C(Nc1ccc(N2CCOCC2)c(Cl)c1)c1ccc(Br)o1`?
HSV replic up: inactive; STAT1 act: 140*; STAT1 blocker: -43; STAT3 act: 101; STAT3 blocker: 3; Cl transport mod: 0.54

Results for CC(C)Oc1cccc(-c2nnc(SCC(=O)Nc3ccc4c(c3)OCCO4)n2N)c1 ?
HSV replic up: inactive; STAT1 act: 94; STAT1 blocker: 7; STAT3 act: 105; STAT3 blocker: -1; Cl transport mod: -0.073

Results for CC(C)(C)NC(=O)NC(=O)COC(=O)c1ccc(OC(F)(F)F)cc1 ?
HSV replic up: inactive; STAT1 act: 109; STAT1 blocker: -10; STAT3 act: 94; STAT3 blocker: 10; Cl transport mod: -0.66

What do the screens show for `Cc1ccc(C(=O)OCCc2c(C)[nH]n(-c3ccccc3)c2=O)cc1`?
HSV replic up: inactive; STAT1 act: 91; STAT1 blocker: 10; STAT3 act: 86; STAT3 blocker: 20

What do the screens show for `Cc1ccc(S(=O)(=O)N2CCCOC2CNC(=O)C(=O)NCc2ccco2)cc1` (stereo unspecified)?
HSV replic up: inactive; STAT1 act: 99; STAT1 blocker: 3; STAT3 act: 91; STAT3 blocker: 8; Cl transport mod: 0.55

How did Cc1ccc(-c2cc(-c3ccccc3)nc(Cl)n2)cc1 do in these assays?
HSV replic up: inactive; STAT1 act: 99; STAT1 blocker: 1; STAT3 act: 129; STAT3 blocker: -30; Cl transport mod: 0.59

Results for Cc1cccn2cc(-c3cc4ccccc4oc3=O)nc12 ?
HSV replic up: inactive; STAT1 act: 137*; STAT1 blocker: -43; STAT3 act: 73; STAT3 blocker: 37; Cl transport mod: 0.46

What do the screens show for `O=C(O)CSc1nc(-c2cccs2)cc(C(F)(F)F)n1`?
HSV replic up: inactive; STAT1 act: 97; STAT1 blocker: 2; STAT3 act: 93; STAT3 blocker: 10; Cl transport mod: -0.02

How did CCCCCCC(=O)NNC(=O)c1c(O)c2ccccc2n(CCC)c1=O do in these assays?
HSV replic up: inactive; STAT1 act: 97; STAT1 blocker: 3; STAT3 act: 99; STAT3 blocker: 6; Cl transport mod: 2.6
